PMC9157583 (Alzheimer's & Dementia : Translational Research & Clinical …, 2022)
“And” between values parts separate entries of the source, which are not always exact repeats. Equal entries are not always repeated. Where two headings read alike, the source gives them in different places.

Tests used:
[1] = test system: individuals with dementia with Lewy bodies; format: in vivo, human; conditions: bosutinib 100 mg once daily, 12 weeks
[2] = Pharmacokinetics: bosutinib concentration in plasma of DLB participants; format: in vivo, human; conditions: for Tmax / AUC / Cmax: human; for AUC: AUC0‐4, plasma
[3] = biological target: Src (Homo sapiens, UniProt P12931); assay: Phospho‐Src; format: in vivo; conditions: bosutinib 100 mg compared to placebo, 12 weeks
Src, sequence (P12931 whole entry): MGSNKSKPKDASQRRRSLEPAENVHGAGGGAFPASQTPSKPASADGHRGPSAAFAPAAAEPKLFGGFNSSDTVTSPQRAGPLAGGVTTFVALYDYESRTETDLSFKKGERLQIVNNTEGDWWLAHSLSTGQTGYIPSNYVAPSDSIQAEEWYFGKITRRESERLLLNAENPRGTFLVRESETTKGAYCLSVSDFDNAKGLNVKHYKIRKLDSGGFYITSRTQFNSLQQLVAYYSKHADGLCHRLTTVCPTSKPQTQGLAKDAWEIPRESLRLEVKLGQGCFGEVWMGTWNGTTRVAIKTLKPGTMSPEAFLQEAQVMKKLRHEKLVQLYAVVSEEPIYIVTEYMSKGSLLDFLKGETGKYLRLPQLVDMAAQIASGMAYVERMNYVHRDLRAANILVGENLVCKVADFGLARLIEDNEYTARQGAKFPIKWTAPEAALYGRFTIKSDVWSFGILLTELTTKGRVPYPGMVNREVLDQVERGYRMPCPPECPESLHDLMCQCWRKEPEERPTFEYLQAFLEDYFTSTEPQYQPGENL
Summary of the method: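 Phospho-Src was assayed with a PathScan sandwich ELISA. CSF or plasma was added to wells coated with rabbit polyclonal antibody that captures Src phosphorylated at Tyr416. Samples came from DLB participants at baseline and after 12 weeks of oral test compound 100 mg daily or placebo. Within-group changes used a one-tailed paired Wilcoxon test; between-group changes used a one-tailed Welch-corrected unpaired t-test.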

[4] = test system: dopamine metabolites DOPAC and HVA; assay: Quantification of dopamine metabolites DOPAC and HVA; format: in vivo, human; conditions: bosutinib 100 mg compared to placebo, 12 weeks
Summary of the method: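 CSF DOPAC and HVA were derivatized with benzoyl chloride and quantified by UHPLC-MS/MS. CSF was obtained by lumbar puncture at baseline and week 12, 1–4 h after oral test compound 100 mg daily or placebo and ~2 h after the last levodopa dose. Values were given as mean ± SD, with one-sided tests at 5% type I error and 90% CI.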

[5] = test system: alpha‐synuclein; assay: Total alpha‐synuclein ELISA in CSF and plasma; format: in vivo, human; conditions: bosutinib 100 mg compared to placebo, 12 weeks
Summary of the method: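 Total alpha-synuclein in CSF and plasma was measured by solid-phase sandwich ELISA per the kit protocol, and the CSF/plasma ratio was calculated from the two levels. Samples were taken at baseline and week 12 from DLB participants given oral test compound 100 mg daily or placebo. Changes were compared within groups by one-tailed paired Wilcoxon test and between groups by one-tailed Welch t-test.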

[6] = test system: alpha‐synuclein oligomer; assay: Oligomeric alpha‐synuclein ELISA in CSF and plasma; format: in vivo, human; conditions: CSF or plasma, bosutinib vs placebo
Summary of the method: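 Oligomeric alpha-synuclein in CSF and plasma was quantified with a commercial quantitative ELISA kit per the manufacturer's protocol. Samples were drawn at baseline and week 12 from DLB participants on oral test compound 100 mg daily or matching placebo, 1–4 h after dosing and ~2 h after the last levodopa dose.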

[7] = test system: Aβ40, Aβ42, total tau, p‐tau 181; assay: Aβ40, Aβ42, total tau, and p‐tau 181 ELISA in CSF and plasma; format: in vivo, human; conditions: CSF or plasma, bosutinib vs placebo
Summary of the method: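 Plasma (10 mL blood) and lumbar-puncture CSF (~15 mL) were taken at baseline and at week 12 from DLB participants randomized 1:1 to oral test compound 100 mg daily or placebo. Sampling was 1–4 h post-dose, ~2 h after the last levodopa dose. Aβ40, Aβ42, total tau and p-tau181 were measured by Milliplex ELISA, with CSF and plasma run in parallel using the same reagents.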

[8] = test system: individuals with dementia with Lewy bodies; assay: Exploratory clinical assessments; format: in vivo, human; conditions: change 12 week‐ baseline, bosutinib 100 mg vs. placebo; interval in brackets
[9] = test system: Abl/SRC; conditions: cited from earlier work
[10] = open label study, 12 months; cited from earlier work
[11] = cited from earlier work
[12] = for AUC / Cmax / Tmax: human, in vivo, po; for AUC: AUC0‐4, CSF
[13] = 100 mg, 12 weeks vs single dose
[14] = plasma, single oral dose 500 mg, normal individuals, n = 6
[15] = CSF, 100 mg, 12 weeks vs single dose
[16] = 100 mg, CSF, multiple oral doses 100 mg once daily, 12 weeks
[17] = 100 mg, CSF, single oral dose 100 mg
[18] = 200 mg, CSF, single oral dose 200 mg

For COc1cc(Nc2c(C#N)cnc3cc(OCCCN4CCN(C)CC4)c(OC)cc23)c(Cl)cc1Cl [Bosutinib, Bosutinib monohydrate], the “Prolongation of QTc intervals” value [1] was “no prolongation of QTc intervals”, the “Serious adverse events (SAEs)” value [1] was “no serious adverse events” and the Total dropped out ([1]; DLB, N = 13, number (%)) was 0 (0%). For the same compound, the “Adverse event: Dizziness, number of events (%)” value ([1]; N = 13) was 1 (7.7%), the “Adverse event: Falls, number of events (%)” value ([1]; N = 13) was 3 (23.1%) and the “Adverse event: Flu, number of events (%)” value ([1]; N = 13) was 0 (0%). For the same compound, the “Adverse event: Impaction, number of events (%)” value ([1]; N = 13) was 0 (0%), the “Adverse event: Liver transaminases, number of events (%)” value ([1]; N = 13) was 1 (7.7%) and the “Adverse event: Pain, number of events (%)” value ([1]; N = 13) was 3 (23.1%). The “Adverse event: Post‐lumbar puncture headache, number of events (%)” value ([1]; N = 13) was 1 (7.7%), the “Adverse event: Upper respiratory infection, number of events (%)” value ([1]; N = 13) was 0 (0%) and the “Adverse event: Urinary incontinence, number of events (%)” value ([1]; N = 13) was 1 (7.7%). The “Adverse event: Urinary tract infection, number of events (%)” value ([1]; N = 13) was 1 (7.7%), the “Total number of adverse events (AEs)” value ([1]; N = 13, 9 in placebo, P = 0.68) was 11 and the “Increase of plasma exposure (AUC0‐4), multiple doses compared to a single dose” value [2, 13] was roughly 3 fold. For the same compound, the “Increase of plasma level (Cmax), multiple doses compared to a single dose” value [2, 13] was “more than 2 fold”, the Tmax ([2]; oral, Tmax in the current study, between 0 and 4 hours, current study) was 3 to 4 h and the AUC ([2]; po, 100 mg, multiple oral doses 100 mg once daily, 12 weeks) was 73.1 ng·h/mL and 0.138 µM·h. For the same compound, the AUC ([2]; po, 100 mg, single oral dose 100 mg) was 25 ng·h/mL and 0.0479 µM·h, the Cmax ([2]; po, 100 mg, multiple oral doses 100 mg once daily, 12 weeks, n = 13) was 29.9 ng/mL and 56.4 nM and the Cmax ([2]; po, 100 mg, single oral dose 100 mg, n = 9) was 13.5 ng/mL and 25.5 nM. For the same compound, the Tmax ([2]; po, 100 mg, Tmax, multiple oral doses 100 mg once daily, 12 weeks) was 4 h, the Tmax ([2]; po, 100 mg, Tmax, single oral dose 100 mg, sampling 0 to 4 hours) was 3 h and the AUC ([2]; po, 200 mg, single oral dose 200 mg) was 36.9 ng·h/mL and 0.0696 µM·h. The Cmax ([2]; po, 200 mg, single oral dose 200 mg, n = 9) was 19.6 ng/mL and 37 nM, the “CSF p‐Src” value ([3]; CSF, Figure 2D) was “could not demonstrate differences” and the “Plasma active Src phosphorylated at Tyr416” value ([3]; plasma, Figure 2C) was “significantly reduced”. The “CSF DOPAC level” value ([4]; CSF, Figure 2E) was “no statistically significant difference”, the “CSF HVA level” value ([4]; CSF, Figure 2F) was “no statistically significant difference” and the “Plasma DOPAC level” value ([4]; plasma, Figure 2G) was “significantly reduced”. The “Plasma HVA level” value ([4]; plasma, Figure 2H) was “significantly reduced”, the “CSF alpha‐synuclein level” value ([5]; CSF, Figure 2I) was “significantly reduced” and the “CSF:plasma of alpha‐synuclein” value ([5]; Figure 2K) was “reduced”. For the same compound, the “Oligomeric alpha‐synuclein” value [6] was “no differences”, the Aβ40 [7] was “no differences” and the Aβ42 [7] was “no differences”. For the same compound, the Total tau [7] was “no differences”, the “p‐tau181” value [7] was “no differences” and the “Alzheimer's Disease Assessment Scale–Cognitive subscale (ADAS‐Cog)” value [8] was −0.66 (−4.67, 3.33). For the same compound, the “Clinician Assessment of Fluctuation (CAF)” value [8] was 1 (−2,3), the “Irritability and Apathy Scale (IAS)‐_Participant_APATHY” value [8] was 0 (−3, 4) and the “Irritability and Apathy Scale (IAS)‐_Participant_IRRITABILITY” value [8] was 0 (−2, 3). For the same compound, the “Irritability and Apathy Scale (IAS)‐_Partner_APATHY” value [8] was −1 (−4, 2), the “Irritability and Apathy Scale (IAS)‐_Partner_IRRITABILITY” value [8] was 1 (−1, 4) and the “Montreal Cognitive Assessment (MoCA)” value [8] was 0 (−1, 2). The “Neuropsychiatric Inventory (NPI) frequency x severity” value [8] was 0 (−8, 9), the “Neuropsychiatric Inventory (NPI)_Caregiver Distress” value [8] was 2 (−1, 6) and the “Problem Behaviours Assessment (PBA)” value [8] was 1 (−14, 10). The “Timed Up and Go” value [8] was 0 (−3, 2), the “Unified Parkinson's Disease Rating Scale (Activities of Daily Living)‐Part II” value [8] was −1 (−3, 2) and the “Unified Parkinson's Disease Rating Scale (Motor)‐Part III” value [8] was 0 (−4, 4). The “Unified Parkinson's Disease Rating Scale (SUM Part II+III)” value [8] was −1 (−6, 5), the “Unified Parkinson's Disease Rating Scale (UPDRS‐Cognition)‐Part I” value [8] was 0 (−2, 1) and the “Unified Parkinson's Disease Rating Scale (total Part I+III)” value [8] was −2 (−7, 6). For the same compound, the IC50 [9] was 1.2 nM, the “Repeatable Battery for the Assessment of Neuropsychological Status (RBANS)” value [10] was “less decline” and the “Tmax in previous studies” value ([11]; between 0 and 24 hours) was “around 6 hours”. For the same compound, the “AUC0‐24” value [11, 14] was 2190 ± 661 ng/h/mL, the Tmax [11, 14] was 3.50 (2.00–6.00) hrs and the “Increase of CSF exposure (AUC0‐4), multiple doses compared to a single dose” value [12, 15] was 10 fold. The “Increase of CSF level (Cmax), multiple doses compared to a single dose” value [12, 15] was 9 fold, the AUC ([12]; 100 mg, multiple oral doses 100 mg once daily, 12 weeks) was 1.15 ng·h/mL and 0.00216 µM·h and the AUC ([12]; 100 mg, single oral dose 100 mg) was 0.14 ng·h/mL and 0.00026 µM·h. It also gave a Cmax [12, 16] of 0.94 ± 0.32 nM, a Cmax ([12]; 100 mg, CSF, multiple oral doses 100 mg once daily, 12 weeks, n = 13) of 0.5 ± 0.17 ng/mL and a Cmax [12, 17] of 0.11 ± 0.08 nM. For the same compound, the Cmax ([12]; 100 mg, CSF, single oral dose 100 mg, n = 9) was 0.06 ± 0.04 ng/mL, the Tmax [12, 16] was 3 h and the Tmax [12, 17] was 2 h. For the same compound, the AUC ([12]; 200 mg, single oral dose 200 mg) was 0.24 ng·h/mL and 0.00044 µM·h, the Cmax [12, 18] was 0.25 ± 0.09 nM and the Cmax ([12]; 200 mg, CSF, single oral dose 200 mg, n = 9) was 0.13 ± 0.06 ng/mL. It also gave a Tmax [12, 18] of 4 h.
